pIC50: −log10 of the molar value.
Tests used:
[1] = test system: Human immunodeficiency virus 2; test: Antiviral activity against HIV 2 subtype H expressing 10I-34E-40P-41Y-60H-63N-70T-73G-82F-89L-92E protease gene sequence from HIV2 infected patient plasma and PBMC obtained at T1 during compound treatment measured after 13 months; type: functional, organism-based; details: Human immunodeficiency virus 2, subtype H
Procedure, shortened: (§1)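 Virus isolated by PBMC coculture from patient samples taken before (T0) or during (T1, T2) protease inhibitor exposure, with protease genes sequenced from plasma and PBMC isolates. Susceptibility was tested in the ANRS PBMC assay, and the 50% inhibitory concentration (IC50) was reported.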

[2] = test system: Human immunodeficiency virus 2; test: Antiviral activity against HIV 2 subtype A clinical isolate expressing 14H-17D-43T-68N/D protease gene sequence from HIV2 infected patient plasma and PBMC obtained before compound treatment measured after 13 months; type: functional, organism-based; details: Human immunodeficiency virus 2, subtype A; procedure, shortened: as §1
[3] = test system: Human immunodeficiency virus 2; test: Antiviral activity against HIV 2 subtype A clinical isolate expressing 5L/F-14Y/H-17G/D-43T-54I/M-62V/A-70R/K-71I protease gene sequence from HIV2 infected patient plasma and PBMC obtained at T1 during compound treatment measured after 13 months; type: functional, organism-based; details: Human immunodeficiency virus 2, subtype A; procedure, shortened: as §1
[4] = test system: Human immunodeficiency virus 2; test: Antiviral activity against HIV 2 subtype A clinical isolate expressing 14H-60K/N-65E protease gene sequence from HIV2 infected patient plasma and PBMC obtained before compound treatment measured after 13 months; type: functional, organism-based; details: Human immunodeficiency virus 2, subtype A; procedure, shortened: as §1
[5] = test system: Human immunodeficiency virus 2; test: Antiviral activity against HIV 2 subtype A clinical isolate expressing 54M-65E-71I-74N-90M protease gene sequence from HIV2 infected patient plasma and PBMC obtained at T1 during compound treatment measured after 13 months; type: functional, organism-based; details: Human immunodeficiency virus 2, subtype A; procedure, shortened: as §1
[6] = test system: Human immunodeficiency virus 2; test: Antiviral activity against HIV 2 subtype A clinical isolate expressing 10I-17D-40D-43I-46V-66V/A-70R/K protease gene sequence from HIV2 infected patient plasma and PBMC obtained before compound treatment measured after 13 months; type: functional, organism-based; details: Human immunodeficiency virus 2, subtype A; procedure, shortened: as §1
[7] = test system: Human immunodeficiency virus 2; test: Antiviral activity against HIV 2 subtype A clinical isolate expressing 10I-17D-40D-43I-45K/R-46V-54M-64I/V-69K/R-71V/I-90M protease gene sequence from HIV2 infected patient plasma and PBMC obtained at T1 during compound treatment measured after 13 months; type: functional, organism-based; details: Human immunodeficiency virus 2, subtype A; procedure, shortened: as §1
[8] = test system: Human immunodeficiency virus 2; test: Antiviral activity against HIV 2 subtype A clinical isolate expressing 14H-40D-70K-72R/K-91T/S protease gene sequence from HIV2 infected patient plasma and PBMC obtained before compound treatment measured after 13 months; type: functional, organism-based; details: Human immunodeficiency virus 2, subtype A; procedure, shortened: as §1
[9] = test system: Human immunodeficiency virus 2; test: Antiviral activity against HIV 2 subtype A clinical isolate expressing 10I-40D-43I-70K-82F-84V-85L-89V-90M-91T/L-98N/K protease gene sequence from HIV2 infected patient plasma and PBMC obtained at T1 during compound treatment measured after 13 months; type: functional, organism-based; details: Human immunodeficiency virus 2, subtype A; procedure, shortened: as §1
[10] = test system: Human immunodeficiency virus 2; test: Antiviral activity against HIV 2 subtype A clinical isolate expressing 10V/I-40D-43I-56V-70K-82F-84V-89V-90M protease gene sequence from HIV2 infected patient plasma and PBMC obtained at T2 during compound treatment measured after 3 months; type: functional, organism-based; details: Human immunodeficiency virus 2, subtype A; procedure, shortened: as §1
[11] = test system: Human immunodeficiency virus 2; test: Antiviral activity against HIV 2 subtype B clinical isolate expressing 14Y-61N-99L protease gene sequence from HIV2 infected patient plasma and PBMC obtained before compound treatment measured after 13 months; type: functional, organism-based; details: Human immunodeficiency virus 2, subtype B\r\n; procedure, shortened: as §1
[12] = test system: Human immunodeficiency virus 2; test: Antiviral activity against HIV 2 subtype B clinical isolate expressing 14Y-19P-33I-61N-71I-75M-84V-90M protease gene sequence from HIV2 infected patient plasma and PBMC obtained at T1 during compound treatment measured after 13 months; type: functional, organism-based; details: Human immunodeficiency virus 2, subtype B\r\n; procedure, shortened: as §1
[13] = test system: Human immunodeficiency virus 2; test: Antiviral activity against HIV 2 subtype B clinical isolate expressing 14Y-19P-61N-64V-71I-90M-95I protease gene sequence from HIV2 infected patient plasma and PBMC obtained at T2 during compound treatment measured after 3 months; type: functional, organism-based; details: Human immunodeficiency virus 2, subtype B\r\n; procedure, shortened: as §1
[14] = test system: Human immunodeficiency virus 2; test: Antiviral activity against HIV 2 subtype B clinical isolate expressing 12T-14Y-19P-40N-41D-61N-62I-96S-99L protease gene sequence from HIV2 infected patient plasma and PBMC obtained before compound treatment measured after 13 months; type: functional, organism-based; details: Human immunodeficiency virus 2, subtype B\r\n; procedure, shortened: as §1
[15] = test system: Human immunodeficiency virus 2; test: Antiviral activity against HIV 2 subtype B clinical isolate expressing 12Q-14R-17G/D-19P-61N-62I-92A protease gene sequence from HIV2 infected patient plasma and PBMC obtained before compound treatment measured after 13 months; type: functional, organism-based; details: Human immunodeficiency virus 2, subtype B\r\n; procedure, shortened: as §1
[16] = test system: Human immunodeficiency virus 2; test: Antiviral activity against Human immunodeficiency virus type 2 (ISOLATE ROD) after 13 months; type: functional, organism-based; details: Human immunodeficiency virus 2, ISOLATE ROD
Procedure, shortened: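 Reference strain ROD was tested in the ANRS PBMC assay alongside the clinical isolates, and the 50% inhibitory concentration (IC50) was reported.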

[17] = Antiviral activity against Human immunodeficiency virus type 1 (BRU ISOLATE) after […]; type: functional; details: Human immunodeficiency virus 1
[18] = test system: Human immunodeficiency virus 2; test: Antiviral activity against HIV 2 subtype H expressing 10I-40P-41Y-60H-63N-70T-73G-89L-92E protease gene sequence from HIV2 infected patient plasma and PBMC obtained before compound treatment measured after 13 months; type: functional, organism-based; details: Human immunodeficiency virus 2, subtype H; procedure, shortened: as §1

Row | SMILES | pIC50 [1] | IC90 [1] [nM] | pIC50 [2] | IC90 [2] [nM] | pIC50 [3] | pIC50 [4] | IC90 [4] [nM] | pIC50 [5] | IC90 [5] [nM] | pIC50 [6] | IC90 [6] [nM] | pIC50 [7] | IC90 [7] [nM] | pIC50 [8] | IC90 [8] [nM] | pIC50 [9] | IC90 [9] [nM] | pIC50 [10] | IC90 [10] [nM] | pIC50 [11] | further results
1 | CC(C)(C)NC(=O)[C@@H]1CN(Cc2cccnc2)CCN1C[C@@H](O)C[C@@H](Cc1ccccc1)C(=O)N[C@H]1c2ccccc2C[C@H]1O [INDINAVIR] | 4.92 | 99000 | > 8.00 | < 10 | 4.74 | 7.52 | 400 | 5.00 | 82000 | 8.40 | 100 | 6.70 | 3100 | 7.70 | 400 | 5.19 | 51000 | 4.96 | 90000 | 7.00 | IC90 [11]: 600 nM; pIC50 [12]: 5.42; IC90 [12]: 30000 nM; pIC50 [13]: 4.92; IC90 [13]: 95000 nM; pIC50 [14]: 8.40; IC90 [14]: 20 nM; pIC50 [15]: 6.40; IC90 [15]: 2600 nM; pIC50 [16]: 7.52; IC90 [16]: 300 nM; pIC50 [17]: 8.30; IC90 [17]: 40 nM; pIC50 [18]: 7.70; IC90 [18]: 500 nM
2 | Cc1cccc(C)c1OCC(=O)N[C@@H](Cc1ccccc1)[C@@H](O)C[C@H](Cc1ccccc1)NC(=O)[C@H](C(C)C)N1CCCNC1=O [LOPINAVIR] | 5.49 | 8700 | 7.52 | 80 | 7.40 | 7.40 | 200 | 6.40 | 3300 | 7.70 | 200 | 5.77 | 8500 | 7.70 | 80 | 7.00 | 800 | 7.00 | 1100 | 7.40 | IC90 [3]: 400 nM; IC90 [11]: 70 nM; pIC50 [12]: 6.70; IC90 [12]: 1500 nM; pIC50 [13]: 7.00; IC90 [13]: 900 nM; pIC50 [14]: 7.52; IC90 [14]: 100 nM; pIC50 [15]: 7.70; IC90 [15]: 200 nM; pIC50 [16]: 7.70; IC90 [16]: 70 nM; pIC50 [17]: 7.52; IC90 [17]: 100 nM; pIC50 [18]: 7.22; IC90 [18]: 500 nM
3 | CC(C)(C)NC(=O)[C@@H]1C[C@@H]2CCCC[C@@H]2CN1C[C@@H](O)[C@H](Cc1ccccc1)NC(=O)[C@H](CC(N)=O)NC(=O)c1ccc2ccccc2n1 [SAQUINAVIR] | 5.14 | 31000 | > 8.22 | < 6 | < 4.90 | 8.30 | 50 | < 4.90 | > 12500 | 8.70 | 20 | 7.05 | 700 | 8.30 | 20 | 5.19 | 51000 | 4.66 | 180000 | 4.85 | IC90 [3]: > 12500 nM; IC90 [11]: 82000 nM; pIC50 [12]: 5.09; IC90 [12]: 65000 nM; pIC50 [13]: 5.17; IC90 [13]: 52000 nM; pIC50 [14]: 8.15; IC90 [14]: 20 nM; pIC50 [15]: 7.22; IC90 [15]: 300 nM; pIC50 [16]: 8.00; IC90 [16]: 90 nM; pIC50 [17]: 8.00; IC90 [17]: 40 nM; pIC50 [18]: 7.52; IC90 [18]: 300 nM
4 | CCC[C@@]1(CCc2ccccc2)CC(O)=C([C@H](CC)c2cccc(NS(=O)(=O)c3ccc(C(F)(F)F)cn3)c2)C(=O)O1 [TIPRANAVIR] | 5.14 | 16000 | 6.52 | 2200 | 5.17 | 6.52 | 2500 | 5.33 | 14000 | 6.52 | 2700 | 5.39 | 23000 | 6.40 | 4200 | 5.55 | 16000 | 5.32 | 29000 | 6.40 | IC90 [3]: 26000 nM; IC90 [11]: 1700 nM; pIC50 [12]: 5.32; IC90 [12]: 17000 nM; pIC50 [13]: 5.40; IC90 [13]: 12000 nM; pIC50 [14]: 6.40; IC90 [14]: 3000 nM; pIC50 [15]: 6.52; IC90 [15]: 2600 nM; pIC50 [16]: 6.40; IC90 [16]: 3500 nM; pIC50 [17]: 7.30; IC90 [17]: 400 nM; pIC50 [18]: 6.40; IC90 [18]: 800 nM
